Columns and labels:
[1] = system: Klebsiella pneumoniae; experiment: fT>MIC in Klebsiella pneumoniae isolate 328A at 2 gram for every 8 hrs administered as 3 hrs infusion over 24 hrs in in vitro pharmcodynamic model; type: functional
In short: (§1)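 Samples assayed by HPLC (linear 0.25–40 µg/ml). Time free drug stayed above the modal triplicate broth-microdilution MIC (CLSI) calculated for each 8-h interval.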

[2] = system: Klebsiella pneumoniae; experiment: fT>MIC in Klebsiella pneumoniae isolate 357 at 2 gram for every 8 hrs administered as 3 hrs infusion over 24 hrs in in vitro pharmcodynamic model; type: functional; in short: as §1
[3] = system: Klebsiella pneumoniae; experiment: fT>MIC in Klebsiella pneumoniae isolate 360 at 2 gram for every 8 hrs administered as 3 hrs infusion over 24 hrs in in vitro pharmcodynamic model; type: functional; in short: as §1
[4] = system: Pseudomonas aeruginosa; experiment: fT>MIC in Pseudomonas aeruginosa isolate 1038 at 2 gram for every 8 hrs administered as 3 hrs infusion over 24 hrs in in vitro pharmcodynamic model; type: functional
[5] = system: Pseudomonas aeruginosa; experiment: fT>MIC in Pseudomonas aeruginosa isolate 762 at 2 gram for every 8 hrs administered as 3 hrs infusion over 24 hrs in in vitro pharmcodynamic model; type: functional
[6] = system: Pseudomonas aeruginosa; experiment: fT>MIC in Pseudomonas aeruginosa isolate 896 at 2 gram for every 8 hrs administered as 3 hrs infusion over 24 hrs in in vitro pharmcodynamic model; type: functional
[7] = system: Klebsiella pneumoniae; experiment: fT>MIC in Klebsiella pneumoniae isolate 377 at 2 gram for every 8 hrs administered as 3 hrs infusion measured over 0-8 hrs in in vitro pharmcodynamic model; type: functional
[8] = system: Klebsiella pneumoniae; experiment: fT>MIC in Klebsiella pneumoniae isolate 353 at 2 gram for every 8 hrs administered as 3 hrs infusion measured over 8-16 hrs in in vitro pharmcodynamic model; type: functional, isoalte 353; in short: as §1
[9] = system: Pseudomonas aeruginosa; experiment: fT>MIC in Pseudomonas aeruginosa isolate 1177 at 2 gram for every 8 hrs administered as 3 hrs infusion measured over 8-16 hrs in in vitro pharmcodynamic model; type: functional
[10] = system: Klebsiella pneumoniae; experiment: fT>MIC in Klebsiella pneumoniae isolate 328A at 2 gram for every 8 hrs administered as 3 hrs infusion measured over 16-24 hrs in in vitro pharmcodynamic model; type: functional; in short: as §1
[11] = system: Klebsiella pneumoniae; experiment: fT>MIC in Klebsiella pneumoniae isolate 351 at 2 gram for every 8 hrs administered as 3 hrs infusion measured over 16-24 hrs in in vitro pharmcodynamic model; type: functional; in short: as §1
[12] = system: Klebsiella pneumoniae; experiment: fT>MIC in Klebsiella pneumoniae isolate 357 at 2 gram for every 8 hrs administered as 3 hrs infusion measured over 16-24 hrs in in vitro pharmcodynamic model; type: functional; in short: as §1
[13] = system: Klebsiella pneumoniae; experiment: Antibacterial activity against Klebsiella pneumoniae isolate 354 assessed as reduction of bacterial count at 8 ug/ml within 6 hrs in vitro pharmacodynamic model; type: functional
[14] = system: Klebsiella pneumoniae; experiment: Antibacterial activity against Klebsiella pneumoniae isolate 351 assessed as reduction of bacterial count at 8 ug/ml within 6 hrs in vitro pharmacodynamic model; type: functional
[15] = system: Klebsiella pneumoniae; experiment: Antibacterial activity against Klebsiella pneumoniae isolate 377 assessed as reduction of bacterial count at 2 ug/ml within 6 hrs in vitro pharmacodynamic model; type: functional
[16] = system: Klebsiella pneumoniae; experiment: Antibacterial activity against Klebsiella pneumoniae isolate 360 assessed as reduction of bacterial count at 16 ug/ml within 6 hrs in vitro pharmacodynamic model; type: functional
[17] = system: Klebsiella pneumoniae; experiment: Antibacterial activity against Klebsiella pneumoniae isolate 375 assessed as reduction of bacterial count at 32 ug/ml within 6 hrs in vitro pharmacodynamic model; type: functional
[18] = system: Klebsiella pneumoniae; experiment: Antibacterial activity against Klebsiella pneumoniae isolate 368 assessed as reduction of bacterial count at 32 ug/ml within 6 hrs in vitro pharmacodynamic model; type: functional

SMILES: C[C@@H](O)[C@H]1C(=O)N2C(C(=O)O)=C(S[C@@H]3CN[C@H](C(=O)N(C)C)C3)[C@H](C)[C@H]12 [MEROPENEM]
- fT>MIC [1]: 69%
- fT>MIC [2]: 47%
- fT>MIC [3]: 47%
- fT>MIC [4]: 69%
- fT>MIC [5]: 47%
- fT>MIC [6]: 47%
- fT>MIC [7]: 100%
- fT>MIC [8]: 59%
- fT>MIC [9]: 78%
- fT>MIC [10]: 78%
- fT>MIC [11]: 50%
- fT>MIC [12]: 0%
- log10cfu [13]: >3
- log10cfu [14]: >3
- log10cfu [15]: >3
- log10cfu [16]: >3
- log10cfu [17]: >3
- log10cfu [18]: >3
